The Tmax is the time at which the peak concentration occurs.

Results on 4 compounds are retold here after article PMC6586034 (Clinical Pharmacology in Drug Development, 2018).

The format of data set [1] is in vivo, human. Conditions: febuxostat 80 mg + verinurad 2.5 mg.
For the next data set, the system named is serum urate (sUA). Briefly: Serum urate pharmacodynamics. Type of data set: in vivo, human. Conditions: for Change in sUA at 24 hours: steady state, 24 hours postdose. Put shortly: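 Healthy men were dosed orally once daily, each drug alone for 7 days, and serum was sampled predose to 24 h postdose on days 1, 7, 14 and 21. A central laboratory assayed serum urate. Baseline was the mean of all day −1 values. Maximum percentage change from baseline was taken per subject and averaged per group. A mixed-effects model used treatment as fixed effect, baseline as covariate and subject as random effect.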

The test system of another data set is uric acid. Briefly: Urinary uric acid pharmacodynamics. Type of data set: in vivo, human. Conditions: arithmetic mean (95%CI); for AeUR, % Change From baseline / CLUR, % Change From baseline / FEUA, % Change From baseline: day 7 of treatment vs day −1.
Another data set can be described thus: Safety/tolerability. Conditions: for Subjects with an increase from baseline in serum creatinine (sCr): none had sCr ≥1.5 × baseline; for Tolerability: multiple once-daily oral doses, alone or in combination, healthy adult males. It is filed as in vivo, human.
A further data set relates to URAT1. Conditions: cited from earlier work; for URAT1 activity: metabolites of verinurad.
The conditions of data set [2]: human; cited from earlier work.
Data set [3] is classed as in vivo, human. Conditions: for Tmax: male, human, plasma, po. In a few lines:
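Healthy men (18–65 y, sUA ≥4.5 mg/dL) took oral doses once daily, about 30–35 min after a moderate-fat breakfast. […] Plasma was sampled predose to 24 h on days 7, 14 and 21. Acetonitrile precipitation with deuterated internal standard, then LC/MS/MS (LLOQ 0.100 ng/mL). Log GMRs (90% CI) for single agent vs day 14 came from a mixed-effects model.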

Data set [4] is classed as in vivo, human. Put shortly: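 Urine was collected as total catch over 0–6, 6–12 and 12–24 h postdose on days 7 (alone), 14 (combination) and 21, under once-daily oral dosing in healthy men. Verinurad was measured by LC/MS/MS, linear 2.00–1000 ng/mL. Ae0-24, fe0-24 and CLR0-24 were derived. Log-transformed parameters were compared as geometric mean ratios with 90% CI using a mixed-effects model (treatment fixed, subject random).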

A further data set concerns major CYPs. Conditions: ref Ardea Biosciences, Inc., data on file; cited from earlier work.
[5] abbreviates: febuxostat 40 mg once daily alone.
The mark [6] stands for this setting: febuxostat 80 mg once daily alone.
The mark [7] stands for this setting: verinurad 2.5 mg combined with febuxostat 80 mg vs alone.
[8] abbreviates: VERU 2.5 mg + FBX 80 mg once daily oral, day 14, geometric mean.
[9] abbreviates: VERU 2.5 mg + FBX 80 mg once daily oral, day 14, mean (SD).
The mark [10] stands for this setting: VERU 2.5 mg once daily oral alone, day 7 or 21, geometric mean.
The mark [11] stands for this setting: VERU 2.5 mg once daily oral alone, day 7 or 21, mean (SD).
[12] abbreviates: VERU 10 mg + FBX 40 mg once daily oral, day 14, geometric mean.
Where [13] appears, read: VERU 10 mg + FBX 40 mg once daily oral, day 14, mean (SD).
Where [14] appears, read: VERU 10 mg once daily oral alone, day 7 or 21, geometric mean.
The mark [15] stands for this setting: VERU 10 mg once daily oral alone, day 7 or 21, mean (SD).
[16] abbreviates: verinurad 2.5 mg once daily alone.
Where [17] appears, read: verinurad 10 mg once daily alone.
Setting [18] is: VERU 2.5 mg once daily, Day 7 of Treatment (0 to 24 Hours).

Entries after “also recorded” stand apart in the source; their conditions may differ. Where two headings read alike, the source gives them in different places.

Turning to `Cc1nc(-c2ccc(OCC(C)C)c(C#N)c2)sc1C(=O)O` [febuxostat, Febuxostat, reference compound], the “Effect on Tmax of febuxostat” value in [1] was “remained unchanged”. Moreover, in the data set with serum urate (sUA) (setting [5]), the “Maximal reduction in serum urate” value is 49%, the “Mean maximal change from baseline in sUA at steady state” value (from here on “Mean maximal change from baseline”) is −49.1% and the “Change in sUA at 24 hours” value is −36.9%. In addition, in the data set with serum urate (sUA) (setting [6]), the “Maximal reduction in serum urate” value is 57%, the “Mean maximal change from baseline” value is −57.5% and the “Change in sUA at 24 hours” value is −45.4%. In the data set with uric acid (FBX 40 mg once daily), the “AeUR, % Change From baseline” value is on record as −64.1%; the “CLUR, % Change From baseline” value is listed as −34.4 (−45.3 to −23.5) %; the “FEUA, % Change From baseline” value is −24.5%. In the data set on uric acid (FBX 80 mg once daily), the “AeUR, % Change From baseline” value is reported as −72.4%; the “CLUR, % Change From baseline” value is given as −42.0 (−50.8 to −33.2) %; the “FEUA, % Change From baseline” value is given as −35.2%. Moreover, the “Subjects with an increase from baseline in serum creatinine (sCr)” value (“Subjects with an increase from baseline” below) in the data set “Safety/tolerability” (febuxostat 40 mg) was 1 subjects. Moreover, the “Subjects with an increase from baseline” value in the data set “Safety/tolerability” (febuxostat 80 mg) is listed as 2 subjects. The Tolerability result in “Safety/tolerability” is recorded as “generally well tolerated”.
Consider `CC(C)(Sc1ccncc1-c1ccc(C#N)c2ccccc12)C(=O)OC1OC(C(=O)O)C(O)C(O)C1O` (stereo not shown) [M1], for which the URAT1 activity result in the data set on URAT1 is “devoid of URAT1 activity”. For the same compound, in data set [2], the “Circulating level in blood relative to verinurad” value was “equimolar to verinurad”.
Take `CC(C)(Sc1cc[n+]([O-])cc1-c1ccc(C#N)c2ccccc12)C(=O)OC1OC(C(=O)O)C(O)C(O)C1O` (stereo not shown) [M8]: the URAT1 activity entry in the data set with URAT1 is on record as “devoid of URAT1 activity”. In data set [2], the “Circulating level in blood relative to verinurad” value is recorded as “equimolar to verinurad”.
Regarding `CC(C)(Sc1ccncc1-c1ccc(C#N)c2ccccc12)C(=O)O` [verinurad, Verinurad], the Tmax was 4 h in [3] (2.5 mg) and 2.75 h in [3] (10 mg). Moreover, the “Effect of febuxostat 40 mg on plasma exposure / PK parameters of verinurad 10 mg” value in data set [3] (once-daily co-administration, healthy males) is reported as “no effect; also recorded: unaffected; also recorded: not influenced”. Moreover, the “Increase in AUC0-24 of verinurad” value in data set [3] (setting [7]) turned out to be 33%. Besides, in data set [3] (setting [7]), the “Increase in Cmax of verinurad” value is 25%. Also, the “Effect on Tmax of verinurad” value in data set [3] (verinurad 2.5 mg in the presence of febuxostat 80 mg) is reported as “remained unchanged”. Also, the “Ae0-24 of verinurad (excreted unchanged in urine)” value was 30.0 [21.6‐41.6] μg in data set [4] (setting [8]); 30.0 µg in data set [4] (VERU 2.5 mg + FBX 80 mg once daily oral, day 14, geometric mean, listed as VERU); 32.3 (12.2) μg in [4] (setting [9]); 21.2 [14.8‐30.5] μg in data set [4] (setting [10]); 21.2 µg in data set [4] (VERU 2.5 mg once daily oral alone, day 7 or 21, geometric mean, listed as VERU); 23.3 (10.1) μg in [4] (setting [11]). The “Ae0-24 of verinurad (excreted unchanged in urine)” value was 97.6 µg in [4] (setting [12]), 106 (44.2) μg in data set [4] (setting [13]), 86.8 µg in [4] (setting [14]) and 97.2 (49.7) μg in data set [4] (setting [15]). The CLR0-24 of verinurad in data set [4] (setting [8]) is recorded as 14.4 mL/min; in [4] (setting [9]) it was 15.4 (5.97) mL/min; in data set [4] (setting [10]), 13.6 mL/min; in data set [4] (setting [11]), 15.1 (7.29) mL/min; in data set [4] (setting [12]), 15.2 mL/min; in data set [4] (setting [13]), 16.2 (5.43) mL/min. The CLR0-24 of verinurad in data set [4] (setting [14]) is 12.4 mL/min; in data set [4] (setting [15]), 13.6 (5.04) mL/min. For the same compound, the fe0-24 of verinurad was 1.20% in data set [4] (setting [8]); 1.29 (0.490) % in data set [4] (setting [9]); 0.849% in data set [4] (setting [10]); 0.932 (0.405) % in data set [4] (setting [11]); 0.976% in data set [4] (setting [12]); 1.06 (0.442) % in data set [4] (setting [13]). The fe0-24 of verinurad in data set [4] (setting [14]) was 0.868%; in [4] (setting [15]), 0.972 (0.497) %. The “Increase in Ae0-24 of verinurad” value in data set [4] (verinurad 2.5 mg in the presence of febuxostat 80 mg vs alone) came out at 41%. The “Maximal reduction in serum urate” value in the data set with serum urate (sUA) (setting [16]) came to 38%; in the data set on serum urate (sUA) (setting [17]), 56%. Moreover, the results for the “Mean maximal change from baseline” value in the data set with serum urate (sUA) (setting [16]) and with serum urate (sUA) (setting [17]) were −37.8% and −56.3%, respectively. The “Change in sUA at 24 hours” value with serum urate (sUA) (setting [16]) was −19.9%; in the data set on serum urate (sUA) (setting [17]), −38.0%. In addition, in the data set with uric acid (setting [18]), the “AeUR (amount of uric acid recovered in urine)” value is listed as 620 (485 to 755) mg. The “FEUA (fractional excretion of uric acid)” value in the data set on uric acid (setting [18]) is 7.55 (6.83 to 8.26) %. The “AeUR, % Change From baseline” value in the data set on uric acid (VERU 2.5 mg once daily) was −21.0%; with uric acid (VERU 10 mg once daily) it was −17.0%. The “CLUR, % Change From baseline” value is 10.7 (−7.92 to 29.3) % in the data set with uric acid (VERU 2.5 mg once daily) and 65.8 (14.2, 117) % with uric acid (VERU 10 mg once daily). Further, the “FEUA, % Change From baseline” value with uric acid (VERU 2.5 mg once daily) worked out at 17.2%; in the data set with uric acid (VERU 10 mg once daily) it was 105%. In addition, the Tolerability result in “Safety/tolerability” is “generally well tolerated”. Moreover, the figures for the “Subjects with an increase from baseline” value in “Safety/tolerability” (verinurad 2.5 mg) and in the data set “Safety/tolerability” (verinurad 10 mg) were 3 subjects and 2 subjects, respectively. The “Subjects with mild headache (only AE considered possibly related to verinurad)” value in the data set “Safety/tolerability” (verinurad 10 mg-alone group, resolved without treatment) is 1 subject. For the same compound, the “Potency in inhibiting URAT1” value with URAT1 is recorded as “high potency”. Also, the “Inhibition of the major CYPs” value in the data set with major CYPs was “does not inhibit”.
